In brackets after ≈: the same amount, converted by molar mass.
Legend:
E. faecalis ATCC29212 = assay: MIC, broth microdilution; assay type: cell-based
Summary of the method: (§1)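 Broth microdilution per CLSI. Strains were grown in Mueller–Hinton broth on a shaker at 37 °C for about 5 h, then diluted to ~10^5 CFU mL−1. Test compound was serially diluted (0.05–256 μg mL−1), and plates were incubated at 37 °C for 18 h. MIC is the lowest concentration with no visible growth. Run in triplicate.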

S. aureus LN38 = assay: MIC, broth microdilution; assay type: cell-based, Staphylococcus aureus
Summary of the method: as §1

[1] = tested on: L. monocytogenes CICC21662; assay: MIC, broth microdilution; assay type: cell-based
Summary of the method: as §1

S. aureus MRSA2 = assay: MIC, broth microdilution; assay type: cell-based, Staphylococcus aureus; conditions: for MIC: Staphylococcus aureus, MRSA2, read-out: Minimum inhibitory concentration (MIC), S. aureus MRSA2
Summary of the method: as §1

S. aureus ATCC 29213 [2] = assay: MIC, broth microdilution; assay type: cell-based; conditions: Staphylococcus aureus, ATCC29213, read-out: Minimum inhibitory concentration (MIC), S. aureus ATCC 29213
Summary of the method: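 Broth microdilution following CLSI guidelines. Strain grown in Mueller–Hinton broth with shaking at 37 °C for about 5 h, then diluted to ~10^5 CFU mL−1 in wells. Test compound serially diluted over 0.05–256 μg mL−1, and plates incubated 37 °C for 18 h. MIC taken as the lowest concentration with no visible growth. Run in triplicate.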

B. subtilis ATCC6633 = assay: MIC, broth microdilution; assay type: cell-based
Summary of the method: as §1

B. cereus CMCC63303 = assay: MIC, broth microdilution; assay type: cell-based
Summary of the method: as §1

S. aureus ATCC 29213 [3] = assay: Time-killing kinetics; assay type: cell-based, Staphylococcus aureus
S. aureus ATCC 29213 [4] = assay: Membrane permeability assay; assay type: cell-based, Staphylococcus aureus; conditions: 4 × MIC (32 μg mL^−1); 2 hours
[5] = tested on: IL-6 in LPS-stimulated RAW 264.7 macrophages; assay: IL-6 secretion, LPS-stimulated macrophages; assay type: cell-based; conditions: Mus musculus, RAW264.7, read-out: inhibition of IL-6 secretion
Summary of the method: (§2)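 RAW 264.7 cells (5 × 10^4 per well) were allowed to adhere overnight in DMEM with 10% FBS. Cells were pretreated with test compound for 2 h, then stimulated with LPS (e.g., 100 ng mL−1) for 24 h at 37 °C, 5% CO2. IL-6 and IL-1β in culture supernatants were measured by ELISA. Vehicle controls (e.g., 0.1% DMSO); ≥3 biological replicates.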

S. aureus ATCC 29213 [6] = assay: Membrane potential assay; assay type: cell-based, Staphylococcus aureus
Summary of the method: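 S. aureus ATCC 29213 was grown overnight, brought to log phase (OD600 = 0.4), pelleted and resuspended in PBS at 10^6–10^7 CFU mL−1. Cells were exposed to test compound or 10 μM CCCP (depolarization control) for 15 min at room temperature in the dark. DiOC2(3) (BacLight kit) was then added for 30 min under the same conditions; red/green fluorescence ratio recorded. Triplicate.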

rabbit red blood cells = assay: Hemolysis assay; assay type: cell-based
Summary of the method: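 Test compound in PBS was mixed 1:1 with 4% defibrinated rabbit erythrocytes in PBS (final 2–256 μg mL−1) at 37 °C. Cells were pelleted (1000×g, 5 min) and supernatant absorbance read at 490 nm. Hemolysis % = (sample − PBS)/(Triton − PBS), with 1% Triton X-100 as positive and sterile PBS as negative reference. Triplicate.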

S. aureus ATCC 29213 [7] = assay: DNA leakage; assay type: cell-based, Staphylococcus aureus; conditions: increasing concentrations (1 ×, 4 ×, 16 × MIC); 4 h
Summary of the method: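 Cells were pelleted (12 000×g, 10 min, 4 °C) and the supernatant passed through a 0.22 μm filter. Extracellular DNA was measured as A260 by microvolume spectrophotometry. Vehicle controls; technical triplicates.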

[8] = tested on: IL-1β in LPS-stimulated RAW 264.7 macrophages; assay: IL-1β production, LPS-stimulated macrophages; assay type: cell-based; conditions: Mus musculus, RAW264.7, read-out: inhibition of IL-1β production
Summary of the method: as §2

S. aureus ATCC 29213 [9] = assay: Drug resistance study; assay type: cell-based, Staphylococcus aureus; conditions: sub-MIC passage 28 days
[10] = Plasma protein binding, equilibrium dialysis; assay type: in vitro ADME; conditions: Sprague-Dawley, rat
Summary of the method: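 Equilibrium dialysis: bags holding 0.5 mL of blank Sprague–Dawley rat plasma were placed in 40 mL of PBS containing test compound at 30 μM. Incubation was 24 h at 37 °C with shaking at 100 rpm. Both compartments were assayed by HPLC. Binding % = (A − B)/A, where A is the total concentration inside the bag and B the free concentration in the dialysate. Nonspecific binding controls; triplicate.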

S. aureus ATCC 29213 [11] = assay: Protein leakage; assay type: cell-based, Staphylococcus aureus; conditions: increasing concentrations (1 ×, 4 ×, 16 × MIC); 4 h
Summary of the method: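 After centrifugation (12 000×g, 10 min, 4 °C) and 0.22 μm filtration, supernatant protein was determined by BCA assay at 562 nm. Vehicle controls; technical triplicates.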

[12] = tested on: TNF-α in LPS-stimulated RAW 264.7 macrophages; assay: TNF-α release, LPS-stimulated macrophages; assay type: cell-based
[13] = tested on: S. aureus MRSA2 mature biofilm; assay: Mature biofilm eradication; assay type: cell-based, Staphylococcus aureus; conditions: 128 μg mL^−1 (16 × MIC), 24 hours treatment
Cytotoxicity assay [14] = assay type: cell-based; conditions: human, HK-2 cells
S. aureus MRSA2 biofilm = assay: Biofilm formation inhibition; assay type: cell-based, Staphylococcus aureus; conditions: 64 μg mL^−1 (8 × MIC)
Summary of the method: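 S. aureus MRSA2 was diluted 1:100 in TSB with 1% (w/v) glucose and incubated with test compound (256–2 μg mL−1) for 24 h at 37 °C; DMSO-matched controls. Wells were rinsed with PBS three times, air-dried, stained with 0.1% crystal violet for 15 min, destained with 95% ethanol and read at 595 nm. Inhibition % = (ODcontrol − ODsample)/ODcontrol × 100. Triplicate.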

Cytotoxicity assay [15] = assay type: cell-based; conditions: human, LO2 cells
[16] = tested on: NO in LPS-stimulated RAW 264.7 macrophages; assay: Nitric oxide production, LPS-stimulated macrophages; assay type: cell-based; conditions: 128 μg mL^−1
Summary of the method: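 Murine RAW 264.7 macrophages (5 × 10^4 per well, DMEM with 10% FBS) were allowed to adhere overnight. Cells were pretreated with test compound for 2 h, then exposed to LPS (e.g., 100 ng mL−1) for 24 h at 37 °C under 5% CO2. Nitric oxide in culture supernatants was measured with a commercial detection kit. Vehicle controls (e.g., 0.1% DMSO); ≥3 biological replicates.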

E. coli ATCC 25922 = assay: MIC, broth microdilution; assay type: cell-based, Escherichia coli; conditions: 16–24 h
Summary of the method: as §1

CCN(CC)c1ccc(C=O)c(O)c1 [C, 4-(diethylamino)-2-hydroxybenzaldehyde]
activity against E. faecalis ATCC29212 (E. faecalis ATCC29212): >256 | activity against S. aureus LN38 (S. aureus LN38): >256 | activity against L. monocytogenes CICC21662 [1]: >256 | MIC (S. aureus MRSA2): > 256 µg/mL | Minimum inhibitory concentration (MIC), S. aureus MRSA2 (S. aureus MRSA2; clinically isolated methicillin-resistant S. aureus MRSA2, 16–24 h): >256 µg/mL | MIC (S. aureus ATCC 29213 [2]): > 256 µg/mL | activity against B. subtilis ATCC6633 (B. subtilis ATCC6633): >256 | activity against B. cereus CMCC63303 (B. cereus CMCC63303): >256

CCN(CC)c1ccc(C=NNC(=O)c2ccccc2)c(O)c1 [D1, N′-(4-(diethylamino)-2-hydroxybenzylidene)benzohydrazide]
MIC (S. aureus MRSA2): > 256 µg/mL | MIC (S. aureus ATCC 29213 [2]): > 256 µg/mL

CCN(CC)c1ccc(C=NNC(=O)c2ccncc2)c(O)c1 [D2, N′-(4-(diethylamino)-2-hydroxybenzylidene)isonicotinohydrazide]
MIC (S. aureus MRSA2): > 256 µg/mL | MIC (S. aureus ATCC 29213 [2]): > 256 µg/mL

CCN(CC)c1ccc(C=NNC(=O)c2ccc(C)cc2)c(O)c1 [D3, N′-(4-(diethylamino)-2-hydroxybenzylidene)-4-methylbenzohydrazide]
MIC (S. aureus MRSA2): > 256 µg/mL | MIC (S. aureus ATCC 29213 [2]): > 256 µg/mL

CCN(CC)c1ccc(C=NNC(=O)c2ccccn2)c(O)c1 [D5, N′-(4-(diethylamino)-2-hydroxybenzylidene)picolinohydrazide]
time to complete eradication of bacteria (S. aureus ATCC 29213 [3]; 8 × MIC): ≤ 10 h | eradication of bacterial colonies (S. aureus ATCC 29213 [3]; S. aureus ATCC 29213, 8 × MIC (64 μg mL^−1), within 10 hours): > 99.9% | membrane permeabilization (PI uptake) (S. aureus ATCC 29213 [4]): near-complete PI uptake | inhibition at 128 µg/mL [5]: 46% | activity against E. faecalis ATCC29212 (E. faecalis ATCC29212): 8 | membrane depolarization (DiOC2(3) red/green fluorescence ratio) (S. aureus ATCC 29213 [6]): significant decrease | hemolysis at 256 μg mL^−1 (rabbit red blood cells; 256 μg mL^−1): no significant hemolysis | hemolytic activity against rabbit RBCs (rabbit red blood cells; 2 to 256 μg mL^−1, 4% rabbit RBCs, 37 °C): no hemolytic activity | activity against S. aureus LN38 (S. aureus LN38): 16 | leakage of DNA into culture medium (S. aureus ATCC 29213 [7]): dose-dependent efflux | activity against L. monocytogenes CICC21662 [1]: 8 | MIC (S. aureus MRSA2): 8 µg/mL (≈ 25.6 µM) | inhibition at 128 µg/mL [8]: 39% | increase of MIC after serial passage (S. aureus ATCC 29213 [9]): 16 fold | fraction unbound at 24 h, 30 μM [10]: 0.134 | leakage of proteins into culture medium (S. aureus ATCC 29213 [11]): dose-dependent efflux | lowest concentration at which TNF-α suppression emerges ([12]; LPS-stimulated RAW 264.7): 8 µg/mL | inhibition at 128 µg/mL ([12]; Mus musculus, RAW264.7, read-out: inhibition of TNF-α release): 40% | clearance of mature biofilms [13]: > 95% | activity against B. subtilis ATCC6633 (B. subtilis ATCC6633): 16 | viability at 24 h, 256 μg mL^−1 (Cytotoxicity assay [14]): > 85% | suppression of biofilm formation (S. aureus MRSA2 biofilm): > 95% | viability at 24 h, 256 μg mL^−1 (Cytotoxicity assay [15]): > 85% | reduction of nitric oxide (NO) synthesis [16]: 53% | Minimum inhibitory concentration (MIC), E. coli ATCC 25922 (E. coli ATCC 25922): >256 µg/mL | activity against B. cereus CMCC63303 (B. cereus CMCC63303): 8

CCN(CC)c1ccc(C=Nc2cc(C)ccc2O)c(O)c1 [D9, 2-((4-(diethylamino)-2-hydroxybenzylidene)amino)-4-methylphenol]
MIC (S. aureus MRSA2): > 256 µg/mL | MIC (S. aureus ATCC 29213 [2]): > 256 µg/mL

CCN(CC)c1ccc(C=Nc2cc(C)c(Br)cn2)c(O)c1 [D10, 2-(((5-bromo-4-methylpyridin-2-yl)imino)methyl)-5-(diethylamino)phenol]
MIC (S. aureus MRSA2): > 256 µg/mL | MIC (S. aureus ATCC 29213 [2]): > 256 µg/mL

CN[C@H](CC(C)C)C(=O)N[C@H]1C(=O)N[C@@H](CC(N)=O)C(=O)N[C@H]2C(=O)N[C@H]3C(=O)N[C@H](C(=O)N[C@H](C(=O)O)c4cc(O)cc(O)c4-c4cc3ccc4O)[C@H](O)c3ccc(c(Cl)c3)Oc3cc2cc(c3O[C@@H]2O[C@H](CO)[C@@H](O)[C@H](O)[C@H]2O[C@H]2C[C@](C)(N)[C@H](O)[C@H](C)O2)Oc2ccc(cc2Cl)[C@H]1O [Vancomycin]
activity against E. faecalis ATCC29212 (E. faecalis ATCC29212): 2 | activity against S. aureus LN38 (S. aureus LN38): 1 | activity against L. monocytogenes CICC21662 [1]: 1 | MIC (S. aureus MRSA2): 2 µg/mL (≈ 1.38 µM) | MIC (S. aureus ATCC 29213 [2]): 1 µg/mL (≈ 0.69 µM) | activity against B. subtilis ATCC6633 (B. subtilis ATCC6633): 1 | activity against B. cereus CMCC63303 (B. cereus CMCC63303): 1

Reference: article PMC12462367 (RSC Advances, 2025)
